Among the data in ChEMBL document CHEMBL1122764, “Synthesis and antidepressant activity of 4-aryltetrahydrothieno[2,3-c]pyridine derivatives” (J Med Chem, 1984) are IC50 and ED50 values, retold here.

Experiment [1] is filed under the species Rattus norvegicus. The experiment is described as follows: In vitro inhibition of norepinephrine uptake in rat brain synaptosomes using [3H]NE. In kind it is functional, organism-based.
Experiment [2] is filed under the species Rattus norvegicus. The experiment is described as follows: cells. In kind it is functional, organism-based, Synaptosomes. The following applies: Brain, 3 h.
The species named for experiment [3] is Mus musculus. In words: Anti-tetrabenazine (TBZ) activity, ability to prevent TBZ-induced ptosis in mice. In kind it is functional. The gist of the method: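 Mice; compound given by an unstated route some hours before tetrabenazine (the time is truncated). Five animals per dose, with at least three to five doses. Ptosis scored 75-120 min after tetrabenazine injection on the Rubin scale (eyes closed = 100).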

Consider `Cc1cc2c(s1)CN(C)CC2(C)c1ccc(Br)cc1` (configuration not stated), for which the results for the IC50 in experiment [1] and in experiment [2] were 3400 nM and 3100 nM, respectively. The same compound returned an ED50 in experiment [3] of 40 mg/kg.
As for `Oc1cccc(C2CNCc3sc(Cl)cc32)c1` (configuration not stated), the half-inhibitory concentration (IC50) in experiment [1] was 3200 nM; in experiment [2], greater than 10000 nM. The ED50 in experiment [3] was greater than 40 mg/kg.
Take `CN1Cc2sc(N)cc2C(c2ccc(Cl)cc2)C1` (configuration not stated): the IC50 in experiment [1] came to 180 nM; in experiment [2] it was 210 nM. The same compound came in with a 50% effective dose (ED50) in experiment [3] greater than 40 mg/kg.
Take `COCc1cc2c(s1)CN(C)CC2c1ccc(Br)cc1` (configuration not stated): the IC50 in experiment [1] turned out to be 370 nM; in experiment [2], 200 nM. In addition, the median effective dose (ED50) in experiment [3] worked out at 1.7 mg/kg.
In the case of `CN1Cc2sc([N+](=O)[O-])cc2C(c2ccc(Cl)cc2)C1` (configuration not stated), the results for the IC50 in experiment [1] and in experiment [2] were 800 nM and 3350 nM, respectively. Besides, in experiment [3], the ED50 is greater than 40 mg/kg.
Take `CN1Cc2sc(Br)cc2C(c2ccc(Br)cc2)C1` (configuration not stated): the concentration for half-maximal inhibition (IC50) in experiment [1] was determined as 1600 nM; in experiment [2], 4100 nM. The compound further yielded an ED50 in experiment [3] of 0.8 mg/kg.
For the compound `CN1Cc2sc(N)cc2C(c2ccc(Br)cc2)C1` (configuration not stated), the figures for the half-inhibitory concentration (IC50) in experiment [1] and in experiment [2] were 130 nM and 90 nM, respectively. Further, it took a dose of 7.4 mg/kg to reach the 50% effect level in experiment [3] (ED50).
With `CN1Cc2sc(Cl)cc2C(c2ccc(Br)cc2)C1.Cl` (configuration not stated), the IC50 was found to be 1000 nM in experiment [1] and 3500 nM in experiment [2]. The compound also came in with an ED50 in experiment [3] of 6.5 mg/kg.
On to `CN1Cc2sc([N+](=O)[O-])cc2C(c2ccc(Br)cc2)C1.Cl` (configuration not stated), for which the IC50 in experiment [1] was found to be 450 nM; in experiment [2] it was 2450 nM. The same compound gave a median effective dose (ED50) in experiment [3] of 3.6 mg/kg.
In the case of `COc1ccc(C2CN(C)Cc3sccc32)cc1OC.Cl` (configuration not stated), the values for the IC50 in experiment [1] and in experiment [2] were greater than 10000 nM and 300 nM, respectively. Moreover, the ED50 in experiment [3] was greater than 40 mg/kg.
`Cc1sc2c(c1Br)C(c1ccc(Br)cc1)CN(C)C2.Cl` (configuration not stated): the half-maximal inhibitory concentration (IC50) was 7800 nM in experiment [1] and greater than 10000 nM in experiment [2]. Besides, the ED50 in experiment [3] is greater than 40 mg/kg.
On the same counts, the results for `CN1Cc2sccc2C(c2ccc(Cl)cc2Cl)C1.Cl` (configuration not stated) are greater than 10000 nM, 3000 nM and greater than 40 mg/kg.
`Cc1cc2c(s1)CN(C)CC2c1cccc(C(F)(F)F)c1.Cl` (configuration not stated): the IC50 in experiment [1] is 3400 nM; in experiment [2] it was greater than 10000 nM. The compound also gave an ED50 in experiment [3] greater than 40 mg/kg.
As for `COc1ccc(C2CN(C)Cc3sc(C)cc32)cc1.Cl` (configuration not stated), the figures for the IC50 in experiment [1] and in experiment [2] were 400 nM and 500 nM, respectively. The same compound showed an ED50 in experiment [3] of 7.1 mg/kg.
On to `Cl.c1ccc(C2CNCc3sccc32)cc1` (configuration not stated), for which the half-inhibitory concentration (IC50) in experiment [1] is 3000 nM; in experiment [2] it was greater than 10000 nM. In experiment [3], the ED50 was greater than 40 mg/kg.
As to `CN1Cc2sc(Cl)cc2C(c2ccc(Cl)cc2)C1.Cl` (configuration not stated), the figures for the IC50 in experiment [1] and in experiment [2] were 1600 nM and 5400 nM, respectively. The 50% effective dose (ED50) in experiment [3] stood at 2.2 mg/kg.
For `CCCCN1Cc2sccc2C(c2ccc(Cl)cc2)C1.Cl` (configuration not stated), the IC50 in experiment [1] and in experiment [2] was greater than 10000 nM in each case. In experiment [3], this compound displayed a 50% effective dose (ED50) greater than 40 mg/kg.
For `CN1Cc2sc(C(C)(C)C)cc2C(c2ccc(Br)cc2)C1.Cl` (configuration not stated), the results for the IC50 in experiment [1] and in experiment [2] were 1740 nM and 5700 nM, respectively. In experiment [3], this compound gave an ED50 of 7 mg/kg.
On the same counts, the results for `Cc1cc2c(s1)CN(C)CC2c1c(Cl)cccc1Cl.Cl` (configuration not stated) are greater than 10000 nM, greater than 10000 nM and greater than 40 mg/kg.
On to `Cc1ccc(C2CN(C)Cc3sc(CO)cc32)cc1.Cl` (configuration not stated), for which the IC50 in experiment [1] is 50 nM; in experiment [2], 1200 nM. This compound returned an ED50 in experiment [3] of 0.7 mg/kg.
For `CCCc1cc2c(s1)CN(C)CC2c1ccc(Br)cc1.Cl` (configuration not stated), the concentration for half-maximal inhibition (IC50) worked out at 990 nM in experiment [1] and 860 nM in experiment [2]. In experiment [3], this compound returned a median effective dose (ED50) of 40 mg/kg.
For `Cc1ccc(C2CN(C)Cc3sc(Cl)cc32)cc1.Cl` (configuration not stated), the IC50 in experiment [1] is 900 nM; in experiment [2] it was greater than 10000 nM. The compound further showed a median effective dose (ED50) in experiment [3] of 5.9 mg/kg.
With `Cc1ccc(C2CN(C)Cc3sc(Br)cc32)cc1.Cl` (configuration not stated), the IC50 in experiment [1] was 640 nM; in experiment [2], 9000 nM. Besides, the ED50 in experiment [3] was 7.4 mg/kg.
For the compound `Cc1cc2c(s1)CN(C)CC2c1ccc(O)cc1.Cl` (configuration not stated), the values for the IC50 in experiment [1] and in experiment [2] were 250 nM and 460 nM, respectively. The 50% effect level in experiment [3] (ED50) was put at a dose of 10 mg/kg.
Turning to `Cc1cc2c(s1)CNCC2c1ccc(Br)cc1.Cl` (configuration not stated), the concentration for half-maximal inhibition (IC50) in experiment [1] came to 760 nM; in experiment [2], 1800 nM. In experiment [3], this compound displayed an ED50 greater than 40 mg/kg.
As to `Cc1cc2c(s1)CN(C)CC2c1ccc(Br)cc1.Cl` (configuration not stated), the values for the 50% inhibitory concentration (IC50) in experiment [1] and in experiment [2] were 500 nM and 540 nM, respectively. Moreover, in experiment [3], the ED50 is 2.6 mg/kg.
Consider `CN1Cc2sc(Br)cc2C(c2ccccc2)C1.Cl` (configuration not stated), for which the IC50 is 2300 nM in experiment [1] and greater than 10000 nM in experiment [2]. In experiment [3], this compound displayed an ED50 of 6 mg/kg.
With `Cc1cc2c(s1)CN(C)CC2c1ccccc1.Cl` (configuration not stated), the values for the 50% inhibitory concentration (IC50) in experiment [1] and in experiment [2] were 560 nM and 8000 nM, respectively. In experiment [3], this compound registered an ED50 of 8.4 mg/kg.
As to `Cc1cc2c(s1)CN(C)CC2c1ccc(C(F)(F)F)cc1.Cl` (configuration not stated), the IC50 in experiment [1] came out at 7800 nM; in experiment [2], 2050 nM. In experiment [3], this compound came in with a 50% effective dose (ED50) greater than 40 mg/kg.
Consider `CCc1cc2c(s1)CN(CC)CC2c1ccc(C)cc1.Cl` (configuration not stated), for which the results for the IC50 in experiment [1] and in experiment [2] were 270 nM and 1800 nM, respectively. For the same compound, the median effective dose (ED50) in experiment [3] is greater than 40 mg/kg.
Consider `CCCc1cc2c(s1)CN(C)CC2c1ccc(F)cc1.Cl` (configuration not stated), for which the IC50 in experiment [1] was determined as 1100 nM; in experiment [2], 780 nM. The same compound returned a median effective dose (ED50) in experiment [3] of 13 mg/kg.
In the case of `CC(=O)Nc1cc2c(s1)CN(C)CC2c1ccc(Cl)cc1.Cl` (configuration not stated), the IC50 was 570 nM in experiment [1] and 600 nM in experiment [2]. This compound gave a median effective dose (ED50) in experiment [3] of 35 mg/kg.
Regarding `Cc1cc2c(s1)CN(C)CC2c1ccc(Cl)cc1.Cl` (configuration not stated), the half-inhibitory concentration (IC50) in experiment [1] amounted to 190 nM; in experiment [2] it was 3550 nM. Moreover, the median effective dose (ED50) in experiment [3] is greater than 40 mg/kg.
As to `Cl.Clc1cc2c(s1)CNCC2c1ccc(Br)cc1` (configuration not stated), the IC50 in experiment [1] was 3600 nM; in experiment [2] it was greater than 10000 nM. The 50% effective dose (ED50) in experiment [3] was greater than 40 mg/kg.
Turning to `CN1Cc2sc(Cl)cc2C(c2ccccc2)C1.Cl` (configuration not stated), the IC50 was 1400 nM in experiment [1] and greater than 10000 nM in experiment [2]. This compound also registered an ED50 in experiment [3] greater than 40 mg/kg.
On the same counts, the results for `CCC1(c2ccc(Br)cc2)CN(C)Cc2sc(C)cc21` (configuration not stated) are greater than 10000 nM, greater than 10000 nM and greater than 40 mg/kg.
Regarding `CN(C)CCCN1c2ccccc2CCc2ccccc21` [IMIPRAMINE], the IC50 in experiment [1] came out at 5000 nM; in experiment [2] it was 230 nM. This compound yielded an ED50 in experiment [3] of 2.3 mg/kg.
Take `CN1Cc2c(N)cccc2C(c2ccccc2)C1` (configuration not stated) [NOMIFENSINE]: the median effective dose (ED50) in experiment [3] came to 1.7 mg/kg.

Usually IC50 stands for the midpoint of a concentration-inhibition curve. A high value points to weaker potency. Broadly, the ED50 is the midpoint of the dose-response relation.
